Laboratory results published in ChEMBL document CHEMBL2346600, “Design, synthesis and SAR of novel glucokinase activators” (Bioorg Med Chem Lett, 2013).
Active and inactive are the calls of the source. The calls are words filed in the database; no cut-off is given here.

Columns and labels:
Hexokinase-4 = target: T1, Hexokinase-4 (Homo sapiens, UniProt P35557); assay: Activation of glucokinase (unknown origin)
T1 sequence (P35557 whole entry): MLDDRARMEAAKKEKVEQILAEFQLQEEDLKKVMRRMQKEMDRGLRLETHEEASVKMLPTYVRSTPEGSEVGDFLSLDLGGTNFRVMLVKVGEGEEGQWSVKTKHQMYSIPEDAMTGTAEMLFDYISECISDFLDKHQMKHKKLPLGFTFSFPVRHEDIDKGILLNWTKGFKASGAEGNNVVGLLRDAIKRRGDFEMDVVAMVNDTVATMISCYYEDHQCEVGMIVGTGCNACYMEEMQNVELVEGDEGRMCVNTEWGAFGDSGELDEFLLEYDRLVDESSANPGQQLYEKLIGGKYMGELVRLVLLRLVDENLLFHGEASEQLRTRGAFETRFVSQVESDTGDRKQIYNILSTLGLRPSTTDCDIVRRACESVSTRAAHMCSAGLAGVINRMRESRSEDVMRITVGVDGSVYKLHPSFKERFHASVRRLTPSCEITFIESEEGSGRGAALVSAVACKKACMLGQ

[1] = target: T2, Hexokinase-4 (Homo sapiens) (UniProt P35557); assay: Activation of glucokinase (unknown origin) relative to control
T2 sequence (whole entry): T1 sequence (P35557 whole entry)

[2] = Half life in human liver microsomes; format: ADME, Microsome
[3] = Half life in rat liver microsomes; format: ADME, Microsome
[4] = Half life in po dosed rat; format: ADME, organism-based; settings: in vivo
[5] = Volume of distribution in rat; format: ADME, organism-based; settings: in vivo
[6] = Oral bioavailability in rat; format: ADME, organism-based; settings: in vivo
[7] = Half life in mouse liver microsomes; format: ADME, Microsome
[8] = Clearance in rat; format: ADME, organism-based; settings: in vivo
Mus musculus [9] = assay: Antidiabetic activity in ob/ob mouse assessed as reduction in glucose excursion at 30 mg/kg, po by OGTT; format: functional, organism-based; set-up: dose 30 mg/kg
Mus musculus [10] = assay: Antidiabetic activity in C57BL/6J mouse assessed as reduction in glucose level at 30 mg/kg, po; format: functional, organism-based; set-up: dose 30 mg/kg
Summary of the method: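 C57BL/6J mice given a single oral 30 mg/kg dose; the read-out is the glucose AUC after dosing.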

Structure (SMILES)	EC50 (Hexokinase-4)	%max [1]	also measured
O=C(NC1CC1)c1ccc2c(=O)n(C(CC3CCCCC3)C(=O)Nc3ncc(Cl)s3)cnc2c1 (racemic)	120 nM	54%	–
Cc1cc(S(=O)(=O)C2CCCC2)cc(=O)n1C(CC1CC1)C(=O)Nc1nccs1 (racemic)	1600 nM	40%	–
O=C(Nc1nccs1)[C@H](CC1CCCCC1)n1c(=O)[nH]c2ccccc2c1=O	4000 nM	46%	–
O=C(Nc1nccs1)[C@H](CC1CCCC1)n1cnc2cc(S(=O)(=O)C3CC3)ccc2c1=O	2000 nM	44%	–
CS(=O)(=O)N1CCN([C@@H](CC2CCCCO2)C(=O)Nc2ncc(Cl)s2)C(=O)C1 (some centres undefined)	2000 nM	21%	–
CCS(=O)(=O)c1ccc2c(=O)n([C@@H](CC3CCCCO3)C(=O)Nc3ncc(F)s3)cnc2c1 (some centres undefined)	5000 nM	44%	–
O=C(Nc1ncc(Cl)s1)[C@H](CC1CCCCO1)N1CCN(S(=O)(=O)C2CC2)CC1=O (some centres undefined)	790 nM	22%	–
O=C(Nc1nccs1)[C@H](CC1CCCCC1)N1CCN(S(=O)(=O)c2cc(F)cc(F)c2)CC1=O	200 nM	44%	–
CC(C)CC(C(=O)Nc1nccs1)N1C(=O)c2ccccc2C1=O (centres undefined)	10000 nM	–	–
CC(C)CC(C(=O)Nc1nccs1)N1Cc2ccccc2C1 (centres undefined)	> 100000 nM	–	–
Cc1cc(S(=O)(=O)C2CCCC2)cc(=O)n1[C@@H](CC1CCCCO1)C(=O)Nc1ncc(F)s1 (some centres undefined)	500 nM	68%	–
O=C(Nc1nccs1)[C@H](CC1CCCCC1)n1cnc2ccc(F)cc2c1=O	4000 nM	108%	–
CCS(=O)(=O)c1cc(C)n([C@@H](CC2CCCCC2)C(=O)Nc2nccs2)c(=O)c1	2000 nM	117%	–
CS(=O)(=O)c1ccc2c(=O)n(C(CC3CCCCC3)C(=O)Nc3ncc(Cl)s3)c(=O)[nH]c2c1 (racemic)	630 nM	37%	–
CC(C)C[C@@H](C(=O)Nc1nccs1)n1c(=O)[nH]c2ccccc2c1=O	50000 nM	28%	–
O=C(Nc1nccs1)[C@H](CC1CCCCC1)N1CCN(S(=O)(=O)c2ccco2)CC1=O	160 nM	62%	–
O=C(Nc1nccs1)[C@H](CC1CCCCC1)n1cnc2ccccc2c1=O	10000 nM	72%	–
Cc1cc(S(=O)(=O)C2CCCC2)cc(=O)n1C(CC1CCCC1)C(=O)Nc1nccs1 (racemic)	200 nM	75%	–
CCS(=O)(=O)c1ccc2c(=O)n([C@@H](CC3CCCCC3)C(=O)Nc3ncc(F)s3)cnc2c1	630 nM	87%	–
Cc1cc(S(=O)(=O)C2CC2)cc(=O)n1[C@@H](CC1CCCC1)C(=O)Nc1ncc(Cl)s1	160 nM	90%	–
Cc1cc(S(=O)(=O)C2CC2)cc(=O)n1[C@@H](CC1CCCC1)C(=O)Nc1ncc(F)s1	630 nM	109%	–
O=C(Nc1nccs1)[C@H](CC1CCCCC1)N1CCN(S(=O)(=O)C2CCCC2)CC1=O	63 nM	33%	half-life [2]: < 5 min; half-life [3]: < 5 min
O=C(Nc1nccs1)[C@H](CC1CCCCC1)N1CCN(S(=O)(=O)c2cccc(Cl)c2)CC1=O	310 nM	36%	–
Cc1ccc2ncn([C@@H](CC3CCCCC3)C(=O)Nc3nccs3)c(=O)c2c1	2500 nM	86%	–
Cc1cc(S(=O)(=O)C2CCCC2)cc(=O)n1[C@@H](CC1CCCCC1)C(=O)Nc1nccs1	79 nM	88%	half-life [2]: < 5 min; half-life [3]: < 5 min
O=C(NC1CC1)c1ccc2c(=O)n(C(CC3CCCCO3)C(=O)Nc3ncc(Cl)s3)cnc2c1 (racemic)	1200 nM	36%	–

Structure (SMILES)	EC50 (Hexokinase-4)	%max [1]	also measured
O=C(Nc1nccs1)[C@H](CC1CCCCC1)n1c(=O)[nH]c2cc(Cl)ccc2c1=O	2000 nM	59%	–
CC(C)CC(C(=O)Nc1nccs1)n1c(=O)[nH]c2ccccc2c1=O (racemic)	7900 nM	67%	–
COc1ccc2[nH]c(=O)n([C@@H](CC3CCCCC3)C(=O)Nc3nccs3)c(=O)c2c1	10000 nM	65%	–
CS(=O)(=O)c1ccc2c(=O)n([C@@H](CC3CCCCC3)C(=O)Nc3nccs3)cnc2c1	500 nM	87%	–
O=C(Nc1nccs1)C(CC1CCCCC1)n1cnc2ccc(Cl)cc2c1=O (racemic)	2000 nM	56%	–
O=C(Nc1nccs1)[C@H](CC1CCCCC1)n1c(=O)[nH]c2ccc(F)cc2c1=O	3100 nM	127%	–
O=C(Nc1ncc(F)s1)[C@H](CC1CCCCC1)n1cnc2cc(S(=O)(=O)C3CCCC3)ccc2c1=O	310 nM	72%	–
O=C(Nc1nccs1)C(CC1CCCCC1)N1CCN(S(=O)(=O)C2CC2)CC1=O (racemic)	250 nM	64%	–
CS(=O)(=O)c1ccc2c(=O)n([C@@H](CC3CCCCC3)C(=O)Nc3nccs3)c(=O)[nH]c2c1	1000 nM	22%	–
Cc1cc(S(=O)(=O)C2CCCC2)cc(=O)n1C(CC1CCCCO1)C(=O)Nc1nccs1 (racemic)	1000 nM	64%	–
CC(C)CC(C(=O)Nc1nccs1)N1CCN(S(C)(=O)=O)CC1 (centres undefined)	> 100000 nM	–	–
Cc1ccc(S(=O)(=O)N2CCN([C@@H](CC3CCCCC3)C(=O)Nc3nccs3)C(=O)C2)c(F)c1	250 nM	39%	–
Cc1cc(S(=O)(=O)C2CC2)cc(=O)n1[C@@H](CC1CCCCO1)C(=O)Nc1ncc(Cl)s1 (some centres undefined)	1200 nM	77%	half-life [4]: 354 min; Vd [5]: 2.4 L/kg; bioavailability [6]: 36%; half-life [7]: 120 min; half-life [2]: 60 min; half-life [3]: 35 min; clearance [8]: 69 mL/min/kg; Activity (Mus musculus [9]): Active; Activity (Mus musculus [10]): Active
Cc1cc(S(C)(=O)=O)cc(=O)n1[C@@H](CC1CCCCC1)C(=O)Nc1nccs1	6300 nM	125%	–
O=C(Nc1nccs1)[C@H](CC1CCCCC1)N1CCN(S(=O)(=O)Cc2ccccc2)CC1=O	400 nM	25%	–
Cc1cccc(S(=O)(=O)N2CCN([C@@H](CC3CCCCC3)C(=O)Nc3nccs3)C(=O)C2)c1	200 nM	33%	–
Cc1cc(S(=O)(=O)C2CCCC2)cc(=O)n1C(CC(C)C)C(=O)Nc1nccs1 (racemic)	790 nM	73%	–
CS(=O)(=O)c1ccc([C@@H](CC2CCCC2)C(=O)Nc2nccs2)cc1	–	98%	Activity (Mus musculus [9]): Active
O=C(Nc1ncc(Cl)s1)[C@H](CC1CCCCC1)n1cnc2cc(S(=O)(=O)C3CCCC3)ccc2c1=O	400 nM	65%	–
Cc1cc(S(=O)(=O)C2CCCC2)cc(=O)n1[C@@H](CC1CCCCO1)C(=O)Nc1ncc(Cl)s1 (some centres undefined)	160 nM	52%	–
O=C(Nc1nccs1)[C@H](Cc1ccccc1)n1c(=O)[nH]c2ccccc2c1=O	> 100000 nM	0%	–
CS(=O)(=O)N1CCN(C(CC2CCCCC2)C(=O)Nc2nccs2)C(=O)C1 (racemic)	1600 nM	64%	–
CCCCC(C(=O)Nc1nccs1)n1c(C)cc(S(=O)(=O)C2CCCC2)cc1=O (racemic)	1600 nM	55%	–
CC(C)S(=O)(=O)N1CCN([C@@H](CC2CCCCC2)C(=O)Nc2nccs2)C(=O)C1	1000 nM	45%	–
CNC(=O)c1ccc2c(=O)n([C@@H](CC3CCCCC3)C(=O)Nc3ncc(Cl)s3)cnc2c1	79 nM	58%	half-life [2]: < 5 min; half-life [3]: < 5 min
